Data taken from ChEMBL document CHEMBL4715736, “Identification of anticancer agents based on the thieno[2,3-b]pyridine and 1H-pyrazole molecular scaffolds” (2016).

Experiments:
Assay type in all cases: functional
[1] = test system: A498; assay: Growth inhibition of human A498 cells incubated for 48 hrs by sulforhodamine B assay
Procedure, shortened: (§1)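 NCI Developmental Therapeutics Program NCI60 panel. Compounds that were active in the 10 µM one-dose screen went on to dose–response testing. Growth at each concentration is expressed relative to untreated control (100%). GI50 (concentration giving 50% of maximal inhibition of proliferation) and TGI (concentration giving total growth inhibition) were derived from the curves.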

[2] = test system: HOP-92; assay: Growth inhibition of human HOP-92 cells incubated for 48 hrs by sulforhodamine B assay
Procedure, shortened: (§2)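 NCI60 panel at the NCI Developmental Therapeutics Program. Only compounds active in the 10 µM screen went to dose-response testing. GI50, the concentration giving 50% of maximal inhibition of proliferation, and TGI, the concentration giving total growth inhibition, were derived from the dose-response curves.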

[3] = test system: COLO 205; assay: Growth inhibition of human COLO 205 cells assessed as cell growth at 0.01 uM incubated for 48 hrs by sulforhodamine B assay relative to control; conditions: read-out: Activity; procedure, shortened: as §1
[4] = test system: SF-295; assay: Growth inhibition of human SF-295 cells assessed as cell growth at 0.1 uM incubated for 48 hrs by sulforhodamine B assay relative to control; conditions: read-out: Activity
[5] = test system: MOLT-4; assay: Growth inhibition of human MOLT-4 cells incubated for 48 hrs by sulforhodamine B assay; procedure, shortened: as §2
[6] = test system: UO-31; assay: Growth inhibition of human UO-31 cells assessed as cell growth at 100 uM incubated for 48 hrs by sulforhodamine B assay relative to control; conditions: read-out: Activity
[7] = test system: UO-31; assay: Growth inhibition of human UO-31 cells assessed as cell growth at 0.1 uM incubated for 48 hrs by sulforhodamine B assay relative to control; conditions: read-out: Activity
[8] = test system: ACHN; assay: Growth inhibition of human ACHN cells assessed as cell growth at 100 uM incubated for 48 hrs by sulforhodamine B assay relative to control; conditions: read-out: Activity
[9] = test system: NCI-H522; assay: Growth inhibition of human NCI-H522 cells incubated for 48 hrs by sulforhodamine B assay; procedure, shortened: as §2
[10] = test system: M14; assay: Growth inhibition of human M14 cells assessed as cell growth at 100 uM incubated for 48 hrs by sulforhodamine B assay relative to control; conditions: read-out: Activity
[11] = test system: SF-295; assay: Growth inhibition of human SF-295 cells assessed as cell growth at 100 uM incubated for 48 hrs by sulforhodamine B assay relative to control; conditions: read-out: Activity
[12] = test system: NCI/ADR-RES; assay: Growth inhibition of human NCI/ADR-RES cells incubated for 48 hrs by sulforhodamine B assay; procedure, shortened: as §2
[13] = test system: NCI-H460; assay: Growth inhibition of human NCI-H460 cells assessed as cell growth at 1 uM incubated for 48 hrs by sulforhodamine B assay relative to control; conditions: read-out: Activity
[14] = test system: NCI-H226; assay: Growth inhibition of human NCI-H226 cells assessed as cell growth at 1 uM incubated for 48 hrs by sulforhodamine B assay relative to control; conditions: read-out: Activity
[15] = test system: BT-549; assay: Growth inhibition of human BT-549 cells assessed as cell growth at 0.1 uM incubated for 48 hrs by sulforhodamine B assay relative to control; conditions: read-out: Activity
[16] = test system: MDA-MB-435; assay: Growth inhibition of human MDA-MB-435 cells incubated for 48 hrs by sulforhodamine B assay; procedure, shortened: as §2
[17] = test system: OVCAR-3; assay: Growth inhibition of human OVCAR-3 cells assessed as cell growth at 0.1 uM incubated for 48 hrs by sulforhodamine B assay relative to control; conditions: read-out: Activity
[18] = test system: SR; assay: Growth inhibition of human SR cells assessed as cell growth at 0.01 uM incubated for 48 hrs by sulforhodamine B assay relative to control; conditions: read-out: Activity
[19] = test system: SK-MEL-2; assay: Growth inhibition of human SK-MEL-2 cells assessed as cell growth at 1 uM incubated for 48 hrs by sulforhodamine B assay relative to control; conditions: read-out: Activity
[20] = test system: NCI-H460; assay: Growth inhibition of human NCI-H460 cells assessed as cell growth at 0.01 uM incubated for 48 hrs by sulforhodamine B assay relative to control; conditions: read-out: Activity
[21] = test system: HT-29; assay: Growth inhibition of human HT-29 cells assessed as cell growth at 1 uM incubated for 48 hrs by sulforhodamine B assay relative to control; conditions: read-out: Activity
[22] = test system: SNB-75; assay: Growth inhibition of human SNB-75 cells assessed as cell growth at 100 uM incubated for 48 hrs by sulforhodamine B assay relative to control; conditions: read-out: Activity
[23] = test system: MDA-MB-468; assay: Growth inhibition of human MDA-MB-468 cells assessed as cell growth at 0.01 uM incubated for 48 hrs by sulforhodamine B assay relative to control; conditions: read-out: Activity
[24] = test system: SNB-19; assay: Growth inhibition of human SNB-19 cells assessed as cell growth at 1 uM incubated for 48 hrs by sulforhodamine B assay relative to control; conditions: read-out: Activity
[25] = test system: SK-MEL-28; assay: Growth inhibition of human SK-MEL-28 cells assessed as cell growth at 100 uM incubated for 48 hrs by sulforhodamine B assay relative to control; conditions: read-out: Activity
[26] = test system: SF-268; assay: Growth inhibition of human SF-268 cells assessed as cell growth at 0.1 uM incubated for 48 hrs by sulforhodamine B assay relative to control; conditions: read-out: Activity
[27] = test system: HT-29; assay: Growth inhibition of human HT-29 cells incubated for 48 hrs by sulforhodamine B assay; procedure, shortened: as §2
[28] = test system: HCT-116; assay: Growth inhibition of human HCT-116 cells incubated for 48 hrs by sulforhodamine B assay; procedure, shortened: as §2
[29] = test system: OVCAR-5; assay: Growth inhibition of human OVCAR-5 cells assessed as cell growth at 0.01 uM incubated for 48 hrs by sulforhodamine B assay relative to control; conditions: read-out: Activity
[30] = test system: HCC 2998; assay: Growth inhibition of human HCC 2998 cells assessed as cell growth at 0.01 uM incubated for 48 hrs by sulforhodamine B assay relative to control; conditions: read-out: Activity; procedure, shortened: as §1
[31] = test system: NCI-H226; assay: Growth inhibition of human NCI-H226 cells assessed as cell growth at 100 uM incubated for 48 hrs by sulforhodamine B assay relative to control; conditions: read-out: Activity
[32] = test system: HCC 2998; assay: Growth inhibition of human HCC 2998 cells assessed as cell growth at 0.1 uM incubated for 48 hrs by sulforhodamine B assay relative to control; conditions: read-out: Activity; procedure, shortened: as §1
[33] = test system: SW-620; assay: Growth inhibition of human SW-620 cells assessed as cell growth at 0.1 uM incubated for 48 hrs by sulforhodamine B assay relative to control; conditions: read-out: Activity
[34] = test system: K562; assay: Growth inhibition of human K562 cells assessed as cell growth at 100 uM incubated for 48 hrs by sulforhodamine B assay relative to control; conditions: read-out: Activity
[35] = read-out: LC50 (the source's name)

Cc1ccc(NC(=O)c2sc3nc4c(cc3c2N)C(=O)CCC4)cc1C
GI50 [1]: 0.198 µM
CC50 [1, 35]: > 100 µM
LC50 (concentration killing 50% of the starting cells) [2]: > 100 µM
TGI [2]: > 100 µM
growth at 0.01 µM [3]: 101%
growth at 0.1 µM [4]: 85%
GI50 [5]: 6.41 µM
TGI [5]: 76.2 µM
CC50 [5, 35]: > 100 µM
growth at 100 µM [6]: 16%
growth at 0.1 µM [7]: 81%
growth at 100 µM [8]: 12%
GI50 [9]: 0.256 µM
LC50 [9]: > 100 µM
TGI [9]: 20 µM
growth at 100 µM [10]: 4%
growth at 100 µM [11]: 12%
GI50 [12]: 0.658 µM
TGI [12]: > 100 µM
CC50 [12, 35]: > 100 µM
growth at 1 µM [13]: 11%
growth at 1 µM [14]: 68%
growth at 0.1 µM [15]: 108%
GI50 [16]: 0.121 µM
TGI [16]: 0.322 µM
growth at 0.1 µM [17]: 101%
growth at 0.01 µM [18]: 106%
growth at 1 µM [19]: 22%
growth at 0.01 µM [20]: 102%
growth at 1 µM [21]: 14%
growth at 100 µM [22]: 10%
growth at 0.01 µM [23]: 95%
growth at 1 µM [24]: 37%
growth at 100 µM [25]: 25%
growth at 0.1 µM [26]: 94%
GI50 [27]: 0.399 µM
LC50 [27]: > 100 µM
TGI [27]: ≥ 100 µM
GI50 [28]: 0.527 µM
LC50 (concentration killing 50% of cells) [28]: > 100 µM
TGI [28]: > 100 µM
growth at 0.01 µM [29]: 89%
growth at 0.01 µM [30]: 99%
growth at 100 µM [31]: 36%
growth at 0.1 µM [32]: 93%
growth at 0.1 µM [33]: 95%
growth at 100 µM [34]: -4%
